We go through 1 compound from ChEMBL document CHEMBL1152365, “First experimental identification of Ras-inhibitor binding interface using a water-soluble Ras ligand” (Bioorg Med Chem Lett, 2009).

Data set [1] is described as follows: Solubility in water. The format is physicochemical. The note with it: buffer.
The target in data set [2] is T1, Ras-specific guanine nucleotide-releasing factor 1 (Homo sapiens) (UniProt Q13972).
T1 sequence (whole entry): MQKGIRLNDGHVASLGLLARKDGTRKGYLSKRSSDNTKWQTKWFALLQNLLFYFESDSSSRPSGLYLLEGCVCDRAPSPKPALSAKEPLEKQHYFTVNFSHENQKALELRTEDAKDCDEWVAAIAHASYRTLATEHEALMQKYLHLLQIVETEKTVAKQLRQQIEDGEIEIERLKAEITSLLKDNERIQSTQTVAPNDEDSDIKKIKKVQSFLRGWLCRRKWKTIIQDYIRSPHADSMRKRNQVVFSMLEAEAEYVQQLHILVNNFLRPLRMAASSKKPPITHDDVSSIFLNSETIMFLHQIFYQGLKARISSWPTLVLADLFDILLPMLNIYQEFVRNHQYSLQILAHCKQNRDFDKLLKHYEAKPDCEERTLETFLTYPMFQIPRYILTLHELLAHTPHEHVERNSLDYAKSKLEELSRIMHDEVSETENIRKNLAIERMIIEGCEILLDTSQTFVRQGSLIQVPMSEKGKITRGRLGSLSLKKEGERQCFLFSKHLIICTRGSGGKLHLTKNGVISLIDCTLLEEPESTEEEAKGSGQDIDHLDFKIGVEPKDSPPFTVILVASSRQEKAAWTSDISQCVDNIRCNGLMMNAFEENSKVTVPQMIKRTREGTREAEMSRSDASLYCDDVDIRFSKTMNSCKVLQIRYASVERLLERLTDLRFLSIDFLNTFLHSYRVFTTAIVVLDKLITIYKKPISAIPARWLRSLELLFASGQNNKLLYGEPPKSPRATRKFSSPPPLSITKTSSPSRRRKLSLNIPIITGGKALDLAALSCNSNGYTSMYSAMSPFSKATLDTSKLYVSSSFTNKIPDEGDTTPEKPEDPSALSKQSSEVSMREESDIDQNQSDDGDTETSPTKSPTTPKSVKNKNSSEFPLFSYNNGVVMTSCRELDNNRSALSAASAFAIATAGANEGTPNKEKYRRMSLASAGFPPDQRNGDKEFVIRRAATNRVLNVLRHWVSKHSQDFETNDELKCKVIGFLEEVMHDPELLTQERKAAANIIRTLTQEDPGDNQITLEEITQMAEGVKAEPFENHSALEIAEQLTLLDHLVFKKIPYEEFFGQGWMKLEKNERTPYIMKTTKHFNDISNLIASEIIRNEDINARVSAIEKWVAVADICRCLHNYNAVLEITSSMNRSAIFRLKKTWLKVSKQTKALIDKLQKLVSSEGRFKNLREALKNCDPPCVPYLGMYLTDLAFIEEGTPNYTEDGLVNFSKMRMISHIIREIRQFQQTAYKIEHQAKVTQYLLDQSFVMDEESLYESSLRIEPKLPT
The experiment in a line: Inhibition of GST-tagged Ras-GRF1-catalyzed exchange of bound GDP on histidine-tagged recombinant H-Ras expressed in Escherichia coli M15 at 100 uM by luminescence spectrometry. Put shortly: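 GDP-to-mantGDP exchange measured on 0.25 µM H-Ras·GDP with […] mantGDP and 0.0625 µM RasGRF1, with compound at 0, 50, 100, 250 or 500 µM. Fluorescence read every second for at least 1500 s. Initial rate taken as first derivative at time 0 and normalized to the no-compound control set at 100. Mean of at least three independent experiments.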

In data set [3] the test system is NIH3T3. The experiment in a line: Antiproliferative activity against mouse NIH/3T3 cells at 150 uM after 24 hrs by coulter counter. The format is functional, cell-based.
Data set [4] deals with GTPase HRas (Homo sapiens) (UniProt P01112). In words: Binding affinity to H-Ras expressed in BL21 De3 Escherichia coli assessed as induction of protein denaturation by circular dichroism. (Circular dichroism is widely used to follow secondary structure.)
The nature of data set [5]: Chemical stability at neutral pH by HPLC analysis. The format is physicochemical. Put shortly:
(§1)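 Stability assessed by TLC and HPLC after storage at neutral pH for months.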

In data set [6] the test system is NIH3T3. The experiment in a line: Antiproliferative activity against mouse NIH/3T3 cells at 450 uM after 24 hrs by coulter counter. The format is functional, cell-based.
Data set [7] has as its target GTPase HRas (Homo sapiens) (UniProt P01112). In words: Binding affinity to hexa-histidine tagged H-Ras.GDP(1-166) expressed in BL21 De3 Escherichia coli by NMR binding experiment.
Data set [8] can be described thus: Chemical stability at neutral pH by TLC analysis. The format is physicochemical. Put shortly: as §1
The subject of data set [9] is NIH3T3. The experiment in a line: Antiproliferative activity against mouse NIH/3T3 cells assessed as morphological changes at 150 uM after 48 hrs. Type of data set: functional, cell-based.
Data set [10] in a line: Solubility in TRIS buffer. Type of data set: physicochemical.
Data set [11] addresses GTPase HRas (Homo sapiens) (UniProt P01112). The experiment in a line: Binding affinity to H-Ras(1-166) expressed in BL21 De3 Escherichia coli by isothermal titration calorimetric study.
Data set [12] shares this target. The experiment in a line: Binding affinity to H-Ras expressed in BL21 De3 Escherichia coli assessed as damage to protein structure by circular dichroism.

Activity calls are given as the source filed them. The rule behind the calls is not given here.

Chain of GTPase HRas (Homo sapiens) (P01112 whole entry, looked up): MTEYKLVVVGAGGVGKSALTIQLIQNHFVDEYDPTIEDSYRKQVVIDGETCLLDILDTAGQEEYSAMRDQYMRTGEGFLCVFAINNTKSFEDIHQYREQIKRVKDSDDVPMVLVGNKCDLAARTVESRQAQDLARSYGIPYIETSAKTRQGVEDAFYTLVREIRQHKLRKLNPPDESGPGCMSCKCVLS

By inhibition is commonly meant the drop in the measured response relative to a control, in per cent. Regarding `OC[C@H]1O[C@@H](N(Cc2ccc(O)c(O)c2)OCc2ccccc2)[C@H](O)[C@@H](O)[C@@H]1O`, the solubility result in [1] and in data set [10] was “Soluble” each time. The inhibition in data set [2] was 50%. Further, the outcome (in the data set on NIH3T3 [3]; in the data set on NIH3T3 [6]; in data set [7]; in the data set on NIH3T3 [9]) was Active. Also, the result in data set [4] and in data set [12] was inactive. The Stability result in [5] and in data set [8] was “Stable” in each case. Further, in data set [11], the Activity amounted to 37 µM.
